The subject of test [1] is SK-MEL. Put plainly: Cytotoxicity against human malignant melanoma cell line SK-MEL. Format: functional, cell-based. In outline:
(§1)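 SK-MEL human malignant melanoma cells, 25,000 per well, were exposed to compound solutions for 72 h. Viable cells were counted by neutral red uptake: cells were washed with saline, incubated 1.5 h in 0.17% neutral red in serum-free RPMI, then washed again to remove extracellular dye.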

For test [2], the species on record is Homo sapiens. The experiment in a line: In vitro concentration required to inhibit classical pathway complement induced hemolysis in human; NA= not active. Format: functional. An outline of the steps:
(§2)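 Classical pathway complement inhibition was tested in vitro; IC50 values are means of three experiments with standard deviation.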

The test system of test [3] is SK-MEL. The experiment in a line: Cytotoxicity against human malignant melanoma cell line SK-MEL; NA= not active. The test is classed as functional, cell-based. In outline: as §1
Test [4] is described as follows: In vitro therapeutic index (IC50 cytotoxicity/ IC50 complement inhibition) was determined. Format: functional.
The species entered for test [5] is Homo sapiens. The experiment in a line: In vitro concentration required to inhibit classical pathway complement induced hemolysis in human. Format: functional. In outline: as §2
Test [6] is described as follows: In vitro therapeutic index (IC50 cytotoxicity/ IC50 complement inhibition) was determined; ND=not active. The test is classed as functional.

What is called IC50 is the concentration needed to halve the response being measured. A low value points to greater potency.

The source made the active and inactive calls. The calls are words filed in the database; no cut-off is given here.

Take `CC1(C)C2CCC[C@H](/C=C/c3ccccc3C#N)[C@@]2(C)CC[C@@H]1O` (stereo partly specified): the IC50 in the test on SK-MEL [1] is 155 µM; in the test listed under Homo sapiens [2], “Not Active”.
On to `COC(=O)c1ccc(/C=C/[C@H]2CCCC3C(C)(C)[C@@H](O)CC[C@@]32C)cc1` (stereo partly specified), for which the IC50 result in the test on SK-MEL [3] and in the test filed under Homo sapiens [2] was “Not Active” each time.
Compound `CC1(C)C2CCC[C@H](/C=C/c3ccc(C(=O)O)cc3)[C@@]2(C)CC[C@@H]1O` (stereo partly specified) showed a TI in test [4] of 0.6. Besides, the IC50 in the test with SK-MEL [1] came to 380 µM; in the test listed under Homo sapiens [5], 623 µM.
In the same order, the values of `CC1(C)C2CCC(Cc3ccc(C(=O)O)cc3)C[C@@]2(C)CC[C@@H]1O` (single isomer, unassigned) are 0.6, 378 µM and 610 µM.
In the same order, the values of `CC1(C)C2CCC[C@H](/C=C/c3cccc(C(=O)O)c3)[C@@]2(C)CC[C@@H]1O` (stereo partly specified) are 0.5, 269 µM and 550 µM.
For `CC1(C)C2CCC(Cc3cccc(C(=O)O)c3)C[C@@]2(C)CC[C@@H]1O` (single isomer, unassigned), in that order: 0.6, 333 µM and 601 µM.
Turning to `CC1(C)C2CC[C@@H](Cc3ccccc3C(=O)O)C[C@@]2(C)CC[C@@H]1O` (stereo partly specified), the TI in test [4] amounted to 0.8. The IC50 is 484 µM in the test on SK-MEL [1] and 616 µM in the test listed under Homo sapiens [5].
Take `COc1ccc(CO[C@H]2CC[C@]3(C)CC(Cc4ccc(C(=O)O)cc4)CCC3C2(C)C)cc1` (single isomer, unassigned): the IC50 was 200 µM with SK-MEL [1] and “Not Active” in the test filed under Homo sapiens [2]. Further, the TI entry in test [6] is “inactive”.
For the compound `CC1(C)CC[C@]2(C(=O)O)CC[C@]3(C)C(=CC[C@@H]4[C@@]5(C)CC[C@H](O)C(C)(C)[C@@H]5CC[C@]43C)[C@@H]2C1` [OLEANOLIC_ACID], the TI in test [4] came out at 1.55.
With `CC1(C)C2CCC[C@H](/C=C/c3ccccc3C(=O)O)[C@@]2(C)CC[C@@H]1O` (stereo partly specified), the TI in test [4] amounted to 0.6. Besides, the IC50 in the test with SK-MEL [1] was determined as 380 µM; in the test listed under Homo sapiens [5], 633 µM.
In the same order, the values of `COc1ccc(CO[C@H]2CC[C@]3(C)CC(Cc4cccc(C(=O)O)c4)CCC3C2(C)C)cc1` (single isomer, unassigned) are 0.4, 180 µM and 488 µM.
On to `COc1ccc(CO[C@H]2CC[C@]3(C)C[C@H](Cc4ccccc4C(=O)O)CCC3C2(C)C)cc1` (stereo partly specified), for which the results for the IC50 in the test with SK-MEL [1] and in the test listed under Homo sapiens [2] were 166 µM and “Not Active”, respectively.
